From PubChem BioAssay
The list is not random: actives were taken first. Their share in the collection is about 4.1%.
HCV NS3 hel inh = inhibitors of HCV NS3 helicase, primary screen, biochemical, Cy5 molecular beacon fluorescence; inhibition, % at 10.9 µM; NS3 helicase DNA unwinding; 0.56% of 290,000 active; Hepatitis C virus NS3 helicase;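 active = inhibition above the mean of all tested compounds plus 3 SD, set per campaign, cut at about 35% in these data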;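 also: 0% = DMSO wells and 100% = thioflavine S control wells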
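test system = hepatitis C virus NS3 helicase domain fragment enzyme | reagent = annealed dual-labelled DNA beacon duplex, ATP-started | times = 1 h at 25 °C | detection = Cy5 fluorescence, 0 and 60 min reads | read-out basis = percent inhibition from t60/t0 fluorescence ratio | control set = DMSO and thioflavine S | replication = one well per compound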
T cruzi repl = inhibitors of intracellular T. cruzi growth, primary screen, luminescence, NIH3T3 host cells. T. cruzi beta-gal in NIH3T3, 90 h. 1.4% of 300,000 active. inhibition, % (no concentration beside the values);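 active = mean inhibition across valid replicates above about 55%, limit read from the data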;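 also: signal also drops with host cell toxicity which is not excluded here; 0% = plate median of DMSO wells and 100% = zero luminescence signal; higher percent means less beta-gal luminescence so fewer parasites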
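Material: NIH/3T3 host cells with β-galactosidase reporter T. cruzi; Input: 5,000 host fibroblasts per well; Medium: DMEM, 2% fetal bovine serum; Compound: 50 nL DMSO compound solution per well; Schedule: 3 h host attachment, then at least 90 h co-culture; Detection: luminescent β-galactosidase signal after 60 min lysis.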
FID counter = compounds displacing fluorescent DNA intercalator, primary screen, artefact control for HCV NS3 helicase inhibitor project, biochemical, FID fluorescence; DNA fluorescent intercalator displacement; inhibition, % at 7.9 µM; 0.17% of 290,000 active; in the data active = inhibition above about 37%;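 also: 0% = vehicle and 100% = reference compound; higher means more ethidium bromide displaced from hairpin DNA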
MEKK3 PB1 HTS = modulators of MEKK3-MEK5 PB1 binding, primary screen, biochemical, wildtype MEKK3, multiplex bead flow cytometry, Alexa488-MEK5; Mitogen-activated protein kinase kinase kinase 3 (Homo sapiens), Q99759; bead-based flow cytometry, Alexa488-MEK5 binding to MEKK3; actives lie on both sides; 0 = blocked by unlabeled MEK5, 100 = vehicle; binding response (% of control), % at 10 µM; 1.4% of 290,000 active;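 active = binding response more than 3 SD above or below the average of its plate-row segment, actives on both sides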;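 also: Alexa488 bead fluorescence after subtracting the streptavidin-only scavenger bead signal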
Target sequence (Q99759 whole entry, looked up): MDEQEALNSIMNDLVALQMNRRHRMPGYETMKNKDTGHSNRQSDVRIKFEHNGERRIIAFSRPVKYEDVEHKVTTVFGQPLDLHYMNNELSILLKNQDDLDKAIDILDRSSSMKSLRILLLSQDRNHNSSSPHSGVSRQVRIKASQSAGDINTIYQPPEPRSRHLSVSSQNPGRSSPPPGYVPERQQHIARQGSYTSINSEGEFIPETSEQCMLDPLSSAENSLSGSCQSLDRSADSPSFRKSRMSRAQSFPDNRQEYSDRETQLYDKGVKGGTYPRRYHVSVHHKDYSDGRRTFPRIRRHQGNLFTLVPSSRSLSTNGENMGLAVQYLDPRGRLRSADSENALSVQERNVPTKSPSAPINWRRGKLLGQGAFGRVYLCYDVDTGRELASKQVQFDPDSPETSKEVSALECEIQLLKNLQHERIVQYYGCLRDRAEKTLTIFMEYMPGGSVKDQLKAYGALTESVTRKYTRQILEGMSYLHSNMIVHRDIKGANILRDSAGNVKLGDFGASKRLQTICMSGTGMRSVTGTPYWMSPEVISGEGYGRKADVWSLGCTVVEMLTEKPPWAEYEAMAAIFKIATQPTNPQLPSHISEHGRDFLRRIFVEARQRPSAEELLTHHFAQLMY
MEKK2 WT-MEK5 = modulators of MEK5 binding to wildtype MEKK2, primary screen, biochemical, multiplex bead flow cytometry, Alexa488-MEK5; 1.1% of 290,000 active; binding response (% of control), % at 10 µM; Alexa488-MEK5 binding to MEKK2 WT; actives lie on both sides; AID 1531, 2009; Mitogen-activated protein kinase kinase kinase 2 (Homo sapiens), Q9Y2U5; in the data active = binding response below about 67% or above about 130%
MEKK2 mut-MEK5 = MEK5 binding signal on mutant MEKK2 PB1, primary screen, biochemical, multiplex bead flow cytometry, Alexa488-MEK5; percent response, % at 10 µM; AID 1530, 2009; 0.35% of 290,000 active; Alexa488-MEK5 binding to MEKK2 mutant; in the data active = percent response above about 24%, passing the limit was not always enough
MEKK2wt confirm = modulators of MEK5 binding to wildtype MEKK2, confirmation, biochemical, single concentration, multiplex bead flow cytometry; binding response (% of control), % at 10 µM; Alexa488-MEK5 binding to MEKK2 WT; actives lie on both sides; shares compounds with MEKK3 PB1 HTS; 2.4% of 5,900 active; in the data active = binding response below about 16% or above about 210%; inactive = in between
MEKK2mut-MEK5 = mutant MEKK2 PB1-MEK5 binding signal retest – biochemical, single concentration, multiplex bead flow cytometry, confirmation | Alexa488-MEK5 binding to MEKK2 mutant | shares compounds with MEKK3 PB1 HTS | percent response, % at 10 µM | 2% of 5,900 active | AID 1893, 2009; in the data active = percent response mostly above about 71%, no sharp cut-off; inactive = mostly below about 38%;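 also: higher means compound restores mutant binding toward wildtype level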
MEKK3 confirm = MEKK3 wild-type PB1 binding to MEK5, inhibitors, confirmation, biochemical, bead multiplex flow cytometry, single concentration, wildtype. AID 1894, 2009. binding response (% of control), % at 10 µM. Alexa488-MEK5 binding to MEKK3; active compounds read low. shares compounds with MEKK3 PB1 HTS. 1.8% of 5,900 active;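 active = binding response below 72% of control, or above a set upper limit, though filed actives all read lower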;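 also: 100% = DMSO only wells and 0% = binding blocked by excess unlabeled MEK5; lower values mean stronger disruption of MEK5 binding to MEKK3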
* hit, by the source's call; . = not tested or not shown; [ ] = remark or other dose.

SMILES	HCV NS3 hel inh	T cruzi repl	FID counter	MEKK3 PB1 HTS	MEKK2 WT-MEK5	MEKK2 mut-MEK5	MEKK2wt confirm	MEKK2mut-MEK5	MEKK3 confirm
COc1ccc(CCN2CCCC(CN(C)Cc3cc(Cl)c(O)c(OC)c3)C2)cc1 (stereo not drawn)	-8	11	8	112	135*	25*	132	24	107
CCn1ncc(CN2CCC(C(=O)Nc3cccc(-c4cccc(F)c4)c3)CC2)c1C	-30	28	23	103	135	11	.	.	.
O=C(NCc1nc2ccccc2[nH]1)C1=C[C@H](C2CC2)C[C@H](OCCCCO)O1	1	5	-14	79*[inhibitor]	94	-3	96	0	103
CS(=O)(=O)c1nc(-c2ccc(Br)cc2)n[nH]1	11	-1	-4	98	101	-1	.	.	.
O=C(Cc1cccc(C(F)(F)F)c1)NCC(c1ccco1)N1CCCCC1 (stereo not drawn)	2	7	0	98	102	2	.	.	.
Cc1ccc(C)n1-c1ccc(N2CCOCC2)c([N+](=O)[O-])c1	0	12	2	100	98	2	.	.	.
CSCCC(N=C1NS(=O)(=O)c2ccccc21)C(=O)NCCc1ccccc1 (stereo not drawn)	4	-4	-17	107	109	3	.	.	.
Cc1n[nH]c(=O)nc1N/N=C/c1ccc(O)c([N+](=O)[O-])c1	0	-8	2	129*	107	1	99	0	102
COc1ccc(NCC(=O)N2CCCC2)cc1Cl	5	-16	-6	101	89	-12	.	.	.
COc1ccc(C(=O)/C=C2\Sc3ccccc3N2C)cc1	1	17	-11	99	101	1	.	.	.
Cc1cc(N/N=C/c2ccc(Cl)cc2)nc(NCc2ccccc2)n1	-68	80*	-1	107	186*	54*	173	51	110
CC1CC(NC(=O)c2c(O)nc3sccn3c2=O)CC(C)(C)C1 (stereo not drawn)	.	6	.	.	.	.	.	.	.
CCCNC(=O)c1ccc2c(=O)c(O)c(-c3ccc(C)cc3)[nH]c2c1	.	-20	.	97	99	2	.	.	.
O=c1oc2cc(Br)ccc2n1Cc1ccccc1	2	-6	-3	98	102	2	.	.	.
Cc1ccc(S(=O)(=O)CCC(=O)Oc2ccc(-c3nnco3)cc2)cc1	.	-11	.	.	.	.	.	.	.
Cc1ccc2cc(CCNS(=O)(=O)c3ccc(F)cc3)c(=O)[nH]c2c1C	-5	-3	-2	106	102	1	.	.	.
Clc1cccc(CSc2ccc(-c3ccco3)nn2)c1	1	12	-10	124	107	-2	.	.	.
CN(C)CCCn1c(SCC(=O)Nc2nc(-c3cccc(Br)c3)cs2)nc2ccccc2c1=O	-67	68*	8	128*	265*	55*	272*	166*	114
CCN(CC(=O)Nc1ccc(NC(C)=O)cc1)C(=O)Cc1ccc(S(=O)(=O)N2CCOCC2)s1	.	-4	.	.	.	.	.	.	.
O=C(CC1CS(=O)(=O)CC1CC(=O)Nc1ccc2c(c1)OCCO2)Nc1ccc2c(c1)OCCO2 (stereo not drawn)	3	-6	-5	103	97	-4	.	.	.
Cc1ccc2[nH]c(=O)c(CN(Cc3cccs3)C(=S)NCC3CCCO3)cc2c1 (stereo not drawn)	-3	38	-14	138*	99	0	104	4	107
O=C(Nc1ccc2[nH]ncc2c1)c1ccccc1Cl	-3	-11	1	101	103	1	.	.	.
COc1cc(CNCCc2ccccc2)cc(Br)c1OCC(=O)Nc1ccccc1C	-55	50	44*	95	182*	33	137	15	106
CCc1ccc(Nc2n[n+](-c3ccccc3)c(-c3ccc(OCc4ccccc4)cc3)s2)cc1	-117	55*	7	111	220*	107*	209*	82*	114
Cc1cc(N/N=C/c2cccc(Cl)c2)nc(NCc2ccccc2)n1	-89	47	1	99	149*	35	174	52	110
SMILES	HCV NS3 hel inh	T cruzi repl	FID counter	MEKK3 PB1 HTS	MEKK2 WT-MEK5	MEKK2 mut-MEK5	MEKK2wt confirm	MEKK2mut-MEK5	MEKK3 confirm
COC(=O)N/N=C/c1cn(CC(C)COc2ccccc2)c2ccccc12 (stereo not drawn)	-3	21	-20	116	98	-1	.	.	.
CCCNC(=O)c1nc(C)c(C)nc1C(=O)Nc1cccc(Cl)c1	4	-3	-2	99	101	0	.	.	.
Cc1ccc(N(C(=O)CS(=O)CC(=O)Nc2ccc(F)cc2)C(C(=O)NC2CCCCC2)c2ccco2)cc1 (stereo not drawn)	-7	-9	-5	132*	105	0	99	7	102
CCN(CC)S(=O)(=O)c1ccc(NC(=O)Nc2cccc(C(F)(F)F)c2)cc1	-16	76*	-3	108	144*	26	168	30	102
Cc1ccc(OCCOc2ccc(Cl)cc2Cl)c([N+](=O)[O-])n1	-9	7	2	105	165*	13	103	3	102
COc1ccc(C(=O)N/C(=C/c2ccco2)C(=O)NCc2ccco2)cc1	3	-2	-9	104	105	0	.	.	.
O=C(O)C(Cc1ccccc1)N1C(=O)/C(=C/C=C/c2ccco2)SC1=S (stereo not drawn)	31	26	-6	37*[inhibitor]	40*[inhibitor]	-16	89	-5	97
OC1(C(F)(F)F)CC(c2ccc3ccccc3c2)=NO1 (stereo not drawn)	-2	8	-6	106	99	6	.	.	.
COC(=O)c1cn(Cc2ccccn2)c(=O)c2ccccc12	-4	0	-7	102	98	-2	.	.	.
CN1CCN(CC(=O)N2c3ccccc3C(C)(c3ccc(Cl)cc3)CC2(C)C)CC1 (stereo not drawn)	-25	20	17	105	112	27*	111	-1	100
